Screening results as filed in PubChem BioAssay.
Rows were chosen to be rich in hits. Some 2% of all compounds tested hit in one or more screens of this group.
M5 PAM: human M5 muscarinic receptor positive allosteric modulators, primary screen, CHO-K1 cells, Fluo-8 calcium fluorescence; Muscarinic acetylcholine receptor M5 (Homo sapiens), P08912; CHO-K1 hM5, ACh EC20 PAM; 0% = ACh EC20, 100% = ACh EC100; 360,000 compounds, 0.3% hits; activation, % at 3 µM;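 active = activation above the run cutoff, the mean activation of all test compounds plus 3 SD, cut at about 18% in these data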
Target sequence (P08912 whole entry, looked up): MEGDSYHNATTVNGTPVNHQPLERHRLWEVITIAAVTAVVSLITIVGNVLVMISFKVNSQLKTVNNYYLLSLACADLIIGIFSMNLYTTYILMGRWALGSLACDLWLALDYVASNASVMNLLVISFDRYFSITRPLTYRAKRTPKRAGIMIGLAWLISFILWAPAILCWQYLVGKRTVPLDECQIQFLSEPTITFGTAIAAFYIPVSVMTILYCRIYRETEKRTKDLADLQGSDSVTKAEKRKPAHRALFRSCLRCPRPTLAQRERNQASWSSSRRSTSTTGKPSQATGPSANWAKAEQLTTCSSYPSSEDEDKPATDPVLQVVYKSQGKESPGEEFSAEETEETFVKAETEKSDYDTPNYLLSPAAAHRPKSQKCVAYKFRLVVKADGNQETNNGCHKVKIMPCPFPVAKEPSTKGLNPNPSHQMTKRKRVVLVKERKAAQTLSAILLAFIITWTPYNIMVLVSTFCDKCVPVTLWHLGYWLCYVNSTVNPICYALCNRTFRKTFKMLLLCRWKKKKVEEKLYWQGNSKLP
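Assay system – human M5 receptor in CHO-K1 cells · Read-out – % activation, ACh-normalized · Technique – Fluo-8 calcium fluorescence · Dosing – single-point, 3 µM nominal · Incubation – Fluo-8 loading 80 min at 37 °C plus 30 min room temperature · Repeats – singlicate, one well per test compound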
CHRM1 PAM: human M1 muscarinic receptor positive allosteric modulators, primary screen, CHO-K1 cells, Fluo-8 calcium fluorescence, 1536-well; Muscarinic acetylcholine receptor M1 (Homo sapiens), P11229; CHO-K1 hM1, ACh EC20; 0% = ACh EC20, 100% = maximal ACh; activation, % at 3 µM; 360,000 compounds, 0.088% hits; AID 588819, 2011; in the data active = activation above about 19%, passing the limit was not always enough
CHRM5 agonist: human M5 muscarinic receptor agonists, primary screen, CHO-K1 cells, Fluo-8 calcium fluorescence; CHO-K1 hM5 cells; 0% DMSO wells, 100% maximal acetylcholine response; 360,000 compounds, 0.19% hits; activation, % at 3 µM; AID 624037, 2012;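 active = activation above the run's mean over test compounds plus 3 SD, cut at about 23% in these data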;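 also: signal is peak over basal fluorescence ratio across the kinetic read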
CHRM1 agonist: human M1 muscarinic receptor agonists, primary screen, Fluo-8 calcium fluorescence, CHO-K1 cells, HTS | activation, % at 3 µM | CHO-K1 hM1, agonist mode; 0% DMSO, 100% acetylcholine EC100 | 360,000 compounds, 0.33% hits | Muscarinic acetylcholine receptor M1 (Homo sapiens), P11229;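 active = activation above the run's mean compound activation plus 3 SD, cut at about 16% in these data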;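 also: peak over basal fluorescence ratio within a 140 s kinetic read after compound addition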
CHRM5 antagonist: human M5 muscarinic receptor antagonists, primary screen, CHO cells, Fluo-8 calcium fluorescence; inhibition, % at 3 µM; 360,000 compounds, 0.59% hits; CHO-hM5 cells, ACh EC80;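 active = inhibition above a per-plate cutoff, the mean of that plate's test compounds plus 3 SD, cut at about 27% in these data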
M1 antag: human M1 muscarinic receptor antagonists, primary screen, CHO-K1 cells, Fluo-8 calcium fluorescence, 1536-well. CHO-K1 hM1, ACh EC80 antagonist. inhibition, % at 3 µM. 360,000 compounds, 1.3% hits;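 active = percent inhibition above its own plate's cutoff, namely the mean of that plate's compound wells plus 3 SD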;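 also: peak over basal fluorescence ratio during 140 s after agonist addition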
Of the large screens only hits and unclear results are named; the others gave an inactive call.

COc1cc(OC)c(OC)cc1CN1CCN(Cc2ccc(C(F)(F)F)cc2)CC1	M5 PAM 22
COc1ccc(-c2ccc(CN3C(C)C(=O)N(Cc4cn(CCC5OCCO5)nn4)CCS3(=O)=O)cc2)cc1 (centres undefined)	none
COc1cccc(NC(=O)Nc2nc(-c3ccc(OC)c(OC)c3)cs2)c1	M1 antag 31.1
COc1ccc(NC2=C(Cl)C(=O)N(c3ccccc3)C2=O)c(OC)c1	none
O=C(O)CCC(=O)NNC(=O)COc1cccc(Cl)c1	M5 PAM 21.0
O=C(NNC(=S)NC(=O)c1ccc(Br)cc1)c1cccc([N+](=O)[O-])c1	CHRM1 agonist 35
Cc1[nH]n(-c2ccc(Cl)cc2)c(=O)c1C(=O)c1ccccc1	none
Cc1ccc(-c2nnc(N3CCOCC3)c3ccccc23)cc1S(N)(=O)=O	M5 PAM 19
CC(=O)Nc1cccc(C(=O)NN2C(=O)NC3(CCC(C)CC3)C2=O)c1 (centres undefined)	none
O=C(CN1CCCC1)NN=C(c1ccccc1)c1ccccc1	M1 antag 64
Cc1ccccc1OCc1nc2ccccc2c(=O)n1/N=C/c1cn[nH]c1-c1ccccc1	M1 antag 29
COc1ccc(CN2CCCC(CO)(Cc3ccc(F)cc3F)C2)cc1 (centres undefined)	none
Cc1ccc(-c2cc(C(=O)N3CCN(c4ccccc4O)CC3)c3ccccc3n2)o1	M1 antag 42
CS(=O)(=O)N1CCC(Oc2ccccc2C(=O)NC2CCCCCC2)CC1	none
FC(F)(F)c1nnc(Nc2ccc(Cl)cc2)s1	none
CCN(CC)C(=O)c1cccc(-c2csc(C(O)c3cccc(OC)c3)n2)c1 (centres undefined)	none
Nc1ccn(C(C=O)CC(C=O)CO)c(=O)n1 (centres undefined)	none
COc1ccccc1NC(=O)Cc1nnc(SCC(=O)NC2CCCC2)n1C	none
COc1cc2[nH]c3c(=O)n(N)c(=O)[nH]c3c2cc1OC	M1 antag 41
COc1ccc(COc2cc(-c3cccc(OC)c3)nc3ccc(NC(=O)c4ccc(N(C)C)cc4)cc23)cc1	M1 antag 40
c1ccc(-c2cc3cc4c(cc3cn2)OCO4)cc1	none
O=C(COc1cccc(Cl)c1)NNC(=S)Nc1ccccc1	none
COc1cc(NC(=O)c2ccc(N)nc2)cc(C(=O)Nc2cccc(C(F)(F)F)c2)c1	none
Cc1ccc(-c2nnn(CC(=O)N3CCN(c4ccccc4)CC3)n2)o1	CHRM1 PAM 30
Cc1ccc(S(=O)(=O)N2C[C@H]3C(=O)C[C@@H]4C(=O)N(c5ccccc5)C(=O)[C@@H]4[C@@H]3C[C@H]2c2cccc(Cl)c2)cc1	none
COc1ccc(N2CC(O)(c3ccc(OC(F)F)cc3)[N+]3=C2CCCC3)cc1 (centres undefined)	M1 antag 42
Cc1cccc(OCC(=O)N(Cc2ccccc2)c2c(N)n(Cc3ccccc3)c(=O)[nH]c2=O)c1	CHRM1 PAM 23
CCOc1ccccc1CN1CCN(CC2=Cc3cc(OC)ccc3OC2)CC1CCO (centres undefined)	M1 antag 34.4
CC(O)(c1cccc(F)c1)c1nc(-c2cccc(C(F)(F)F)c2)cs1 (centres undefined)	none
C[C@@H]1CN([C@@H](C)CO)C(=O)CCCn2nncc2CO[C@@H]1CN(C)C(=O)Nc1cccc(Oc2ccccn2)c1	none
Cc1ccc(CC2(OCCN(C)C)CCC(C(C)(C)C)CC2)cc1 (centres undefined)	none
O=C(C[n+]1ccccc1)Nc1ccc(Oc2ccccc2)cc1	M1 antag 91
